Active and inactive are the calls of the source. No cut-off for these calls is given here.
Assays:
[1] = molecular target: T1, 3-hydroxy-3-methylglutaryl-coenzyme A reductase (Homo sapiens, UniProt P04035); test: (§1) Induction of degradation of Flag-tagged human HMGCR-dCat-ELuc membrane domain (1 to 499 residues) expressed in HEK293 cells assessed as reduction in HMGCR-dCat-Eluc protein level after 4 hrs by luciferase reporter assay; format: cell-based
T1 sequence (P04035 whole entry): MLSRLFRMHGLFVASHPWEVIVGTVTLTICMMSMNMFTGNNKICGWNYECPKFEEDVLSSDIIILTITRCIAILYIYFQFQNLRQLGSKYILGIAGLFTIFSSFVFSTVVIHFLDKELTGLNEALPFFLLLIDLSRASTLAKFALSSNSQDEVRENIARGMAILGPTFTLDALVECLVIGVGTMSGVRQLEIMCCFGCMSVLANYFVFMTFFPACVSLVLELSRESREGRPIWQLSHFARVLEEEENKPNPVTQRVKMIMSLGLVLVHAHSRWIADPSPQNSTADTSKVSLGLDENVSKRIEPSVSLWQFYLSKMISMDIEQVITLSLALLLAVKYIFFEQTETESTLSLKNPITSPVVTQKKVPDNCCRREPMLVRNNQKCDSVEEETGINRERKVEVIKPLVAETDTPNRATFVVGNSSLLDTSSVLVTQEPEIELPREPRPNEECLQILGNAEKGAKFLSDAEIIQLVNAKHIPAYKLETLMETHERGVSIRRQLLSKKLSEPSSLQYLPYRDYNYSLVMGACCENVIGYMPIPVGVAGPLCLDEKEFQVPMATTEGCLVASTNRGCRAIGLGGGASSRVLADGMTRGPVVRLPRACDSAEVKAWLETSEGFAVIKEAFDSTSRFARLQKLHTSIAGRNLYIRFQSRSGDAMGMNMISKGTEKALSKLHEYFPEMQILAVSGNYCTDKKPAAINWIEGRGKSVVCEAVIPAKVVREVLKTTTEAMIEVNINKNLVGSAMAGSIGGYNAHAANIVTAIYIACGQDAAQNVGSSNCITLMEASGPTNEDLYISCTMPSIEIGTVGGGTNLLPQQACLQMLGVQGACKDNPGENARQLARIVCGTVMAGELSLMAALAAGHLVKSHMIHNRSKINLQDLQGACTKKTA
In short: (§2)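 HEK293 cells stably expressing HMGCR-dCat-ELuc (FLAG-tagged membrane domain, residues 1-499, emerald luciferase) in DMEM/10% FBS. Compound treatment 4 h, then remaining fusion quantified by luciferase luminescence. Normalized to 0.1% DMSO vehicle as % of control. EC50 given as mean ± SD of more than three independent dose-response experiments.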

HEK293 [2] = test: Cytotoxicity against human HEK293 cells assessed as reduction in cell viability at 10 uM incubated for 4 hrs by CytoRed viability assay; format: cell-based; settings: hek293, 4 h
In short: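 HEK293 cells stably expressing HMGCR-dCat-ELuc (HMGCR residues 1-499 with FLAG tag and emerald luciferase) are grown in DMEM with 10% FBS and penicillin-streptomycin at 5% CO2. Cells are dosed for 4 h. CytoRed, which reads cellular esterase activity, is measured in the same wells just before the luciferase read. The vehicle is 0.1% DMSO.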

[3] = molecular target: T2, 3-hydroxy-3-methylglutaryl-coenzyme A reductase (Homo sapiens) (UniProt P04035); test: as §1; format: cell-based; in short: as §2
T2 sequence (whole entry): T1 sequence (P04035 whole entry)

HEK293 [4] = test: Cytotoxicity against human HEK293 cells assessed as cell viability at 0.01 to 10 uM incubated for 4 hrs by CytoRed viability assay; format: cell-based; settings: hek293, 4 h, dose 0.01-10 µM
In short: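 CytoRed esterase-based viability read in the same wells as the 4 h HMGCR-dCat-ELuc stable HEK293 degradation assay, just before luciferase measurement.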

[5] = molecular target: T2, 3-hydroxy-3-methylglutaryl-coenzyme A reductase (Homo sapiens); test: Induction of degradation of Flag-tagged human HMGCR-dCat-ELuc membrane domain (1 to 499 residues) expressed in HEK293 cells assessed as reduction in HMGCR-dCat-Eluc protein level at 10 uM after 4 hrs by luciferase reporter assay; format: cell-based; in short: as §2
[6] = molecular target: T2, 3-hydroxy-3-methylglutaryl-coenzyme A reductase (Homo sapiens); test: (§3) Binding affinity to Flag-tagged human HMGCR-dCat-ELuc membrane domain (1 to 499 residues) transfected in HEK293 cell membrane co-transfected with p-CMV-Insig1-myc-FLAG at 20 uM preincubated for 30 mins followed by irradiation with UV light for 3 mins by immunoprecipitation analysis; format: cell membranes
[7] = molecular target: T2, 3-hydroxy-3-methylglutaryl-coenzyme A reductase (Homo sapiens); test: as §3, with “3 mins in presence of 50 to 200 uM SRP3042 by immunoprecipitation” for “3 mins by immunoprecipitation”; format: cell membranes
[8] = molecular target: T3, Insulin-induced gene 1 protein (Homo sapiens) (UniProt O15503); test: Binding affinity to FLAG/myc-tagged Insig1 transfected in HEK293 cell membrane co-transfected with Flag-tagged human HMGCR-dCat-Eluc membrane domain (1 to 499 residues) at 20 uM preincubated for 30 mins followed by irradiation with UV light for 3 mins by immunoprecipitation analysis; format: cell membranes
T3 sequence (whole entry): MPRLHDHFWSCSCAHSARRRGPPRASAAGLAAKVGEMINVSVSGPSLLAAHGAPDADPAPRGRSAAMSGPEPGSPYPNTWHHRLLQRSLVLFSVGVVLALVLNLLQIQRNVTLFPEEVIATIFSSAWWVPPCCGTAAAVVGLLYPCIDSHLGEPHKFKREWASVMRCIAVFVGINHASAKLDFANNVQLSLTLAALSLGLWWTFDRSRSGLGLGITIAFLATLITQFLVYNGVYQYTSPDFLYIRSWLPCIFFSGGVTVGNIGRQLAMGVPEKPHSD

Row | SMILES | EC50 ([1]; read-out: EC50) [nM] | Activity (HEK293 [4]) | further results
1 | CC(C)OP(=O)(OC(C)C)C(=Cc1cc(C(C)(C)C)c(O)c(C(C)(C)C)c1)P(=O)(OC(C)C)OC(C)C | 1340 | – | Activity (HEK293 [2]): Toxic
2 | CCOP(=O)(OCC)C(=Cc1cc(C(C)(C)C)c(O)c(C(C)(C)C)c1)P(=O)(OCC)OCC | 1100 | – | Activity (HEK293 [2]): Toxic
3 | CCOP(=O)(OCC)C(=Cc1ccc(O)c(C(C)(C)C)c1)P(=O)(OCC)OCC | – | Non-Toxic | EC50 ([1]; hek293): Not Active; Activity [5]: inactive
4 | C#Cc1cc(CC(P(=O)(OC(C)C)OC(C)C)P(=O)(OC(C)C)OC(C)C)cc(N=[N+]=[N-])c1 | – | Non-Toxic | EC50 ([1]; hek293): Not Active; Activity [5]: inactive
5 | CC(C)OP(=O)(OC(C)C)C(Cc1cc(C(C)(C)C)c(O)c(C(C)(C)C)c1)P(=O)(OC(C)C)OC(C)C [APOMINE] | 876 | Non-Toxic | –
6 | C#CCOP(=O)(OC(C)C)C(Cc1cc(C(C)(C)C)nc(C(C)(C)C)c1)P(=O)(OC(C)C)OC(C)C (stereo not drawn) | 633 | Non-Toxic | –
7 | CCOP(=O)(OCC)C(=Cc1cc(C(C)(C)C)cc(C(C)(C)C)c1)P(=O)(OCC)OCC | 1160 | Non-Toxic | –
8 | CC(C)OP(=O)(OC(C)C)C(Cc1cc(N=[N+]=[N-])cc(C(C)(C)C)c1)P(=O)(OC(C)C)OC(C)C | 1660 | Non-Toxic | –
9 | CC(C)OP(=O)(O)C(Cc1cc(C(C)(C)C)nc(C(C)(C)C)c1)P(=O)(OC(C)C)OC(C)C (stereo not drawn) | – | Non-Toxic | EC50 ([1]; hek293): Not Active; Activity [5]: inactive
10 | C#CCCOP(=O)(OC(C)C)C(Cc1cc(C(C)(C)C)nc(C(C)(C)C)c1)P(=O)(OC(C)C)OC(C)C (stereo not drawn) | 795 | Non-Toxic | –
11 | CCOP(=O)(OCC)C(Cc1cc(C(C)(C)C)c(O)c(C(C)(C)C)c1)P(=O)(OCC)OCC | 2770 | Non-Toxic | –
12 | CCOP(=O)(OCC)C(=Cc1ccc(O)cc1)P(=O)(OCC)OCC | – | Non-Toxic | EC50 ([1]; hek293): Not Active; Activity [5]: inactive

Further lines, with some results ahead:

Row | EC50 ([1]; read-out: EC50) [nM] | SMILES | Activity (HEK293 [4]) | further results
13 | 153 | CC(C)OP(=O)(OC(C)C)C(Cc1cc(C(C)(C)C)nc(C(C)(C)C)c1)P(=O)(OC(C)C)OC(C)C | Non-Toxic | Activity [3]: Dose-dependent effect
14 | 3540 | C#Cc1cc(CC(P(=O)(OC(C)C)OC(C)C)P(=O)(OC(C)C)OC(C)C)cc(C(C)(C)C)c1 | Non-Toxic | –
15 | 1460 | CC(C)OP(=O)(OC(C)C)C(Cc1cc(I)cc(C(C)(C)C)c1)P(=O)(OC(C)C)OC(C)C | Non-Toxic | –
16 | 417 | C#CCCC1(CCOP(=O)(OC(C)C)C(Cc2cc(C(C)(C)C)nc(C(C)(C)C)c2)P(=O)(OC(C)C)OC(C)C)N=N1 (stereo not drawn) | Non-Toxic | Activity [3]: Dose-dependent effect; Activity [6]: Active; Activity [7]: inactive; Activity [8]: inactive
17 | 317 | CC(C)OP(=O)(OC(C)C)C(Cc1cc(C(C)(C)C)cc(C(C)(C)C)c1)P(=O)(OC(C)C)OC(C)C | Non-Toxic | –

From ChEMBL document CHEMBL4725260, “Bisphosphonate esters interact with HMG-CoA reductase membrane domain to induce its degradation” (Bioorg Med Chem, 2020)
